FLuc stim CS = FLuc activators, initial screening, artefact control for FLuc-dependent activation tests, biochemical, ATPlite luminescence | Luciferin 4-monooxygenase (Photinus pyralis), P08659 | ATPlite luciferase biochemical, 10 min; 0 = ATP-free wells, 1 = DMSO control | activation factor at 10 µM | 200,000 tested, under 10 active;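 active means luciferase activation factor, scaled between plate controls, of at least 2 with compound at 10 µM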
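Assay system: Luciferase/luciferin detection reagent, cell-free biochemical luciferase assay / Also added: ATP substrate / Schedule: 10 min at ambient temperature / Measured by: luminescence measurement of luciferase light output / Benchmarks: low control with PBS replacing ATP, high control enzyme plus ATP without compound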
APP 5'UTR act = activators of APP 5'UTR luciferase reporter, primary screen, SH-SY5Y cells; SH-SY5Y APP 5'UTR luciferase reporter, luminescence; zero percent = DMSO vehicle wells; activation, % at 2 µM; 1% of 190,000 active; AID 1276, 2008;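 active means activation above a set limit, based on mean plus 3 SD of controls, cut at about 140% in these data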
NF-kB neuron act = activators of NF-kB expression in neurons, primary screen, cell-based, HTS | human neuronal cells, NF-kB reporter expression; stronger effect = higher value | 1.6% of 190,000 active | fold change at 12.5 µM; in the data active means fold change above about 3.3
FLuc inh counter = firefly luciferase enzyme inhibitors, primary screen, artefact control for luciferase-based inhibitor screens, biochemical, luminescence, ATPLite | 1.5% of 200,000 active | inhibition, % at 10 µM | 10 min | Luciferin 4-monooxygenase (Photinus pyralis), P08659;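 active means inhibition above about 50% when tested at 10 µM, limit read from the data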
STAT1 act = STAT1 signaling activators, primary screen, cell-based, HTS, luciferase reporter. activation (% of control), % at 5.5 µM. NIH 3T3 STAT1-luciferase reporter, IFN-gamma, luminescence; 100% = IFN-gamma alone, no compound. AID 932, 2007. 2.6% of 200,000 active;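 active means activation above the screen-wide mean activation plus 3 SD, cut at about 130% in these data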;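 further: raw ratio to IFN-gamma control signal so 100% means no change and 0% no light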
Active calls of the source: *; . = no result shown. Only some compounds are listed: those with a hit (about 4.1% of all), similar ones and a draw of the others.

SMILES	FLuc stim CS	APP 5'UTR act	NF-kB neuron act	FLuc inh counter	STAT1 act
O=C(O)C1CCN(C(=O)CSc2nc3ccccc3s2)CC1	1	18	0.86	-2	97
COc1cccc(-c2nn(-c3ccccc3)cc2CO)c1	1	23	1.7	0	144*
Cc1ccc(C)c(NC(=O)c2cc3ccccn3n2)c1	0.6	125	3	38	134*
COc1ccc(-c2[nH]ncc2N=Nc2ccccc2)cc1	1	-18	1.6	-1	130*
CCCNC(=O)COC(=O)c1ccccc1OCC(=O)Nc1ccc(Br)cc1	1	12	1	-1	102
O=C(COC(=O)c1cccs1)Nc1nc(-c2ccccc2)cs1	1	-5	1.2	-2	100
COc1cccc(/C=N/NC(=O)CNC(=O)c2ccc3c(c2)OCCO3)c1O	1	-5	0.85	4	97
Cc1ccc(C(=O)Nc2cccc(C(=O)O)c2)cc1S(=O)(=O)N1CCCCC1	0.5	104	1.8	49	81
Cc1c(C(=O)OC2CCC(C)CC2)[nH]c2c1C(=O)CCC2 (stereo unspecified)	1	148*	4.9*	2	146*
COc1cc(-c2ccccc2)nc2ccccc12	1	-13	1.2	-1	98
NS(=O)(=O)c1ccc(NC(=O)COc2ncnc3c2cnn3-c2ccccc2)cc1	1.1	4	1.1	-6	103
CC(=O)c1cccc(NC(=O)c2cnn3ccccc23)c1	0.7	.	3.4*	26	129*
COc1ccc(-c2cc3nc(C)cc(N)n3n2)cc1	0	147*	4.1*	95*	78
O=C(COC(=O)CNC(=O)c1ccccc1)Nc1ccc(F)c([N+](=O)[O-])c1	1	-16	1	1	96
COc1ccc(OC)c(/C=N/N(C)c2ccccc2)c1	0.9	25	2.4	12	137*
O=[N+]([O-])c1ccccc1N/N=C\c1ccccc1Cl	1	.	3.7*	-4	127
O=C(NC(=S)NC1CCSC1=O)c1cccs1 (stereo unspecified)	1	24	0.87	0	100
O=C(/C=C/Nc1ccc(F)c(Cl)c1)c1ccco1	0.6	96	2.9	41	150*
O=C(NC(=S)NC1CCCCCC1)c1cncc(Br)c1	1	23	2.1	1	141*
Cc1ccc(S(=O)(=O)N(C)C)cc1NC(=O)CSc1ncc(C(F)(F)F)cc1Cl	1	9	0.88	1	102
CCCCC/C=N\NC(=O)Cc1ccc([N+](=O)[O-])cc1	1	5	1.5	-1	104
N#Cc1cnn(-c2ncnc3sc(-c4ccccc4)cc23)c1N	1	2	1.1	-4	107
CCOc1ccc(N/C=C/C(=O)c2ccc(OC)cc2)c([N+](=O)[O-])c1	0.8	35	1.4	24	125
Cc1ccc(C(=O)Nc2ccc3c(c2)CCC3)cc1	0.1	154*	6.4*	90*	40
Cn1c(N=Nc2ccc(N3CCOCC3)cc2)[n+](C)c2ccccc21	0.4	37	0.6	59*	120
SMILES	FLuc stim CS	APP 5'UTR act	NF-kB neuron act	FLuc inh counter	STAT1 act
COC(=O)c1ccc(NC(=O)C(=O)c2cccn2C)cc1	0.2	1	8.4*	84*	56
COc1ccc(Nc2nc(C)c3ccccc3n2)cc1	0.8	98	3	23	134*
CC(C)(C)c1csc(NC(=O)Nc2ccccc2)n1	0.5	129	4.9*	46	136*
O=C(NCCCc1ccccc1)c1cnc2n(c1=O)CCS2	1.1	47	1.9	-5	139*
O=C(NCCc1ccccc1)C1(c2ccccc2)CC1(Cl)Cl (stereo unspecified)	1	2	3.4*	-2	95
Cc1ccc(-c2csc(C(C#N)=C3CCCC3)n2)cc1	0.7	23	3.2	32	125
CC(=NC1CCCC1)c1c(C)[nH]n(-c2nc3ccccc3s2)c1=O	0.8	61	0.98	24	142*
CCOC(=O)c1csc(NC(=O)CSc2nnnn2-c2ccc(OC)c(OC)c2)n1	1	-19	1.2	-5	108
Cc1nc2sc(C(c3cccs3)N3CCN(c4cccc(Cl)c4)CC3)c(O)n2n1 (stereo unspecified)	1	12	0.82	-4	89

Screening data as filed in PubChem.
